Measured values reported in ChEMBL document CHEMBL4152200, “Targeting the entrance channel of NNIBP: Discovery of diarylnicotinamide 1,4-disubstituted 1,2,3-triazoles as novel HIV-1 NNRTIs with high potency against wild-type and E138K mutant virus” (Eur J Med Chem, 2018).

Columns and labels:
[1] = tested on: Human immunodeficiency virus 1; experiment: Antiviral activity against HIV-1 RES056 harboring reverse transcriptase K103N/Y181C double mutant infected in human MT4 cells assessed as inhibition of viral replication after 5 days by MTT assay; type: functional, organism-based; conditions: Human immunodeficiency virus 1, RES056, MT4, 120 h
MT4 = experiment: Cytotoxicity against human MT4 cells assessed as decrease in cell viability after 5 days by MTT assay; type: cell-based; conditions: mt4, 120 h
Procedure, shortened: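 Mock-infected MT-4 cells, exponentially growing, seeded with compound in culture medium without virus; run in parallel with the antiviral assay. Viability read spectrophotometrically by MTT reduction five days later.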

[2] = tested on: Human immunodeficiency virus 1; experiment: Antiviral activity against wild-type HIV-1 3B infected in human MT4 cells assessed as inhibition of viral replication after 5 days by MTT assay; type: functional, organism-based; conditions: Human immunodeficiency virus 1, 3B, MT4, 120 h
[3] = Selectivity index, ratio of CC50 for human MT4 cells to EC50 for HIV-1 RES056 harboring reverse transcriptase K103N/Y181C double mutant infected in human MT4 cells; type: toxicity, cell-based; conditions: read-out: Ratio CC50/EC50
Procedure, shortened: (§1)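 SI is CC₅₀ divided by EC₅₀, both by MTT after 5 days in MT-4 cells. CC₅₀ comes from mock-infected cultures run in parallel and is the concentration reducing their viability by 50%. EC₅₀ comes from cultures infected with the given mutant strain at 100–300 CCID₅₀.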

[4] = Selectivity index, ratio of CC50 for human MT4 cells to EC50 for wild-type HIV1 3B; type: toxicity; conditions: read-out: Ratio CC50/EC50
Procedure, shortened: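 Wild-type HIV-1 IIIB at 100–300 CCID50 added to MT-4 cells with compound, with mock-infected wells in parallel. MTT viability was read at day 5. […] SI = CC50/EC50.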

[5] = tested on: Human immunodeficiency virus 1; experiment: Antiviral activity against HIV1 harboring reverse transcriptase L100I mutant infected in human MT4 cells assessed as inhibition of viral replication after 5 days by MTT assay; type: functional, organism-based; conditions: Human immunodeficiency virus 1, MT4, 120 h
[6] = tested on: Human immunodeficiency virus 1; experiment: Resistance factor, ratio of EC50 for HIV1 harboring reverse transcriptase L100I mutant to EC50 for wild-type HIV-1 3B; type: functional
Procedure, shortened: (§2)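 Resistance fold is EC₅₀ against the mutant strain divided by EC₅₀ against WT IIIB. Both EC₅₀ values come from the 5-day MTT protection assay in MT-4 cells infected with 100–300 CCID₅₀ of virus.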

[7] = Selectivity index, ratio of CC50 for human MT4 cells to EC50 for HIV1 harboring reverse transcriptase E138K mutant; type: toxicity; conditions: read-out: Ratio CC50/EC50; procedure, shortened: as §1
[8] = Selectivity index, ratio of CC50 for human MT4 cells to EC50 for HIV1 harboring reverse transcriptase F227L/V106A mutant; type: toxicity; conditions: read-out: Ratio CC50/EC50; procedure, shortened: as §1
[9] = tested on: Human immunodeficiency virus 1; experiment: Resistance factor, ratio of EC50 for HIV1 harboring reverse transcriptase E138K mutant to EC50 for wild-type HIV-1 3B; type: functional; procedure, shortened: as §2
[10] = Selectivity index, ratio of CC50 for human MT4 cells to EC50 for HIV1 harboring reverse transcriptase K103N mutant; type: toxicity; conditions: read-out: Ratio CC50/EC50; procedure, shortened: as §1
[11] = tested on: Human immunodeficiency virus 1; experiment: Antiviral activity against HIV1 harboring reverse transcriptase K103N mutant infected in human MT4 cells assessed as inhibition of viral replication after 5 days by MTT assay; type: functional, organism-based; conditions: Human immunodeficiency virus 1, MT4, 120 h
[12] = tested on: Human immunodeficiency virus 1; experiment: Resistance factor, ratio of EC50 for HIV1 harboring reverse transcriptase Y188L mutant to EC50 for wild-type HIV-1 3B; type: functional; procedure, shortened: as §2
[13] = tested on: Human immunodeficiency virus 1; experiment: Antiviral activity against HIV1 harboring reverse transcriptase F227L/V106A double mutant infected in human MT4 cells assessed as inhibition of viral replication after 5 days by MTT assay; type: functional, organism-based; conditions: Human immunodeficiency virus 1, MT4, 120 h
[14] = tested on: Human immunodeficiency virus 1; experiment: Antiviral activity against HIV1 harboring reverse transcriptase Y188L mutant infected in human MT4 cells assessed as inhibition of viral replication after 5 days by MTT assay; type: functional, organism-based; conditions: Human immunodeficiency virus 1, MT4, 120 h
Procedure, shortened: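 MT-4 cells in exponential growth, resuspended into wells holding HIV-1 stock (IIIB, RES056 K103N/Y181C, F227L/V106A, L100I, K103N, E138K, Y181C or Y188L) at 100–300 CCID₅₀, or into mock-infected wells. Viability read by MTT reduction to formazan, measured spectrophotometrically 5 days post-infection. EC₅₀ is the concentration giving 50% protection against virus-induced cytotoxicity.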

[15] = Selectivity index, ratio of CC50 for human MT4 cells to EC50 for HIV1 harboring reverse transcriptase L100I mutant; type: toxicity; conditions: read-out: Ratio CC50/EC50; procedure, shortened: as §1
[16] = Selectivity index, ratio of CC50 for human MT4 cells to EC50 for HIV1 harboring reverse transcriptase Y188L mutant; type: toxicity; conditions: read-out: Ratio CC50/EC50; procedure, shortened: as §1
[17] = tested on: Human immunodeficiency virus 1; experiment: Resistance factor, ratio of EC50 for HIV1 harboring reverse transcriptase Y181C mutant to EC50 for wild-type HIV-1 3B; type: functional; procedure, shortened: as §2
[18] = Selectivity index, ratio of CC50 for human MT4 cells to EC50 for HIV1 harboring reverse transcriptase Y181C mutant; type: toxicity; conditions: read-out: Ratio CC50/EC50; procedure, shortened: as §1
[19] = tested on: Human immunodeficiency virus 1; experiment: Resistance factor, ratio of EC50 for HIV1 harboring reverse transcriptase K103N mutant to EC50 for wild-type HIV-1 3B; type: functional; procedure, shortened: as §2
[20] = tested on: Human immunodeficiency virus 1; experiment: Antiviral activity against HIV1 harboring reverse transcriptase E138K mutant infected in human MT4 cells assessed as inhibition of viral replication after 5 days by MTT assay; type: functional, organism-based; conditions: Human immunodeficiency virus 1, MT4, 120 h
[21] = tested on: Human immunodeficiency virus 1; experiment: Antiviral activity against HIV1 harboring reverse transcriptase Y181C mutant infected in human MT4 cells assessed as inhibition of viral replication after 5 days by MTT assay; type: functional, organism-based; conditions: Human immunodeficiency virus 1, MT4, 120 h
[22] = tested on: Human immunodeficiency virus 1; experiment: Resistance factor, ratio of EC50 for HIV1 harboring reverse transcriptase F227L/V106A mutant to EC50 for wild-type HIV-1 3B; type: functional; procedure, shortened: as §2

SMILES | EC50 [1] [nM] | CC50 (MT4) [nM] | EC50 [2] [nM] | selectivity ratio [3] | selectivity ratio [4] | other results
Cc1cc(C)c(Oc2cc(Nc3ccc(C#N)cc3)ncc2C(=O)NCc2cn(Cc3ccccc3C#N)nn2)c(C)c1 | > 220000 | > 220000 | 39 |  |  | 
Cc1cccc(Cn2cc(CNC(=O)c3cnc(Nc4ccc(C#N)cc4)cc3Oc3c(C)cc(C)cc3C)nn2)c1 | > 114000 | 114000 | 106 | < 1 | 1070 | 
Cc1cc(C)c(Oc2cc(Nc3ccc(C#N)cc3)ncc2C(=O)NCc2cn(CCCO)nn2)c(C)c1 | 5230 | 25200 | 37 | 5 | 678 | EC50 [5]: 1950 nM; Ratio EC50 [6]: 52.7; selectivity ratio [7]: 651; selectivity ratio [8]: 32; Ratio EC50 [9]: 1.1; selectivity ratio [10]: 62; EC50 [11]: 410 nM; Ratio EC50 [12]: 85.7; EC50 [13]: 780 nM; EC50 [14]: 3170 nM; selectivity ratio [15]: 13; selectivity ratio [16]: 8; Ratio EC50 [17]: 6.2; selectivity ratio [18]: 109; Ratio EC50 [19]: 11.1; EC50 [20]: 39 nM; EC50 [21]: 230 nM; Ratio EC50 [22]: 21.1
Cc1cc(C)c(Oc2cc(Nc3ccc(C#N)cc3)ncc2C(=O)NCc2cn(Cc3cccc(C#N)c3)nn2)c(C)c1 | > 130000 | ≥ 130000 | 25 |  |  | 
Cc1cc(C)c(Oc2cc(Nc3ccc(C#N)cc3)ncc2C(=O)NCc2cn(Cc3ccccc3C)nn2)c(C)c1 | > 164000 | ≥ 164000 | 77 |  |  | 
CCOC(=O)CCn1cc(CNC(=O)c2cnc(Nc3ccc(C#N)cc3)cc2Oc2c(C)cc(C)cc2C)nn1 | > 21500 | 21500 | 847 | < 1 | 25 | 
Cc1cc(C)c(Oc2cc(Nc3ccc(C#N)cc3)ncc2C(=O)NCc2cn(Cc3cccc(Cl)c3)nn2)c(C)c1 | > 187000 | 187000 | 104 | < 1 | 1800 | 
Cc1ccc(Cn2cc(CNC(=O)c3cnc(Nc4ccc(C#N)cc4)cc3Oc3c(C)cc(C)cc3C)nn2)cc1 | > 165000 | 165000 | 167 | < 1 | 990 | 
Cc1cc(C)c(Oc2cc(Nc3ccc(C#N)cc3)ncc2C(=O)NCc2cn(Cc3ccc([N+](=O)[O-])cc3)nn2)c(C)c1 | > 140000 | ≥ 140000 | 40 |  |  | 
COC(=O)Cn1cc(CNC(=O)c2cnc(Nc3ccc(C#N)cc3)cc2Oc2c(C)cc(C)cc2C)nn1 | > 13800 | 13800 | 1770 | < 1 | 8 | 
Cc1cc(C)c(Oc2cc(Nc3ccc(C#N)cc3)ncc2C(=O)NCc2cn(Cc3ccccc3[N+](=O)[O-])nn2)c(C)c1 | > 212000 | > 212000 | 57 |  |  | 
Cc1cc(C)c(Oc2cc(Nc3ccc(C#N)cc3)ncc2C(=O)NCc2cn(CCC#N)nn2)c(C)c1 | 2310 | 40200 | 20 |  |  | EC50 [5]: 1060 nM; Ratio EC50 [6]: 53; selectivity ratio [7]: 2630; selectivity ratio [8]: 121; Ratio EC50 [9]: 0.8; selectivity ratio [10]: 158; EC50 [11]: 250 nM; Ratio EC50 [12]: 112; EC50 [13]: 330 nM; EC50 [14]: 2240 nM; selectivity ratio [15]: 38; selectivity ratio [16]: 18; Ratio EC50 [17]: 4.5; selectivity ratio [18]: 450; Ratio EC50 [19]: 12.5; EC50 [20]: 15 nM; EC50 [21]: 89 nM; Ratio EC50 [22]: 16.5
